Tests used:
[1] = tested on: mouse PDAC cells; type: cell-based; details: flow cytometry
In short: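 Early-passage PDAC cells came from Kras/p53L/L mouse tumors; normal primary ductal cells came from wild-type mice. Phage (~1 × 10^12 PFU) were labeled with 0.25 mg/ml FITC for 1 h and PEG-purified. Cells were incubated with 1 μM (FITC) phage for 1 h at 37 °C, washed three times with DPBS and trypsinized. Mean fluorescence was read by flow cytometry at 10,000 cells/sample.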

[2] = tested on: normal human ductal cells; type: cell-based; details: FITC-labeled phage 1 μM, 1 h at 37 °C, FACS
In short: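 Normal human ductal cells were incubated with 1 μM (FITC) FITC-labeled test phage or an unrelated control phage clone (SNLHPSD) for 1 h at 37 °C. Cells were washed three times with DPBS, trypsinized and centrifuged, then read by flow cytometry at 10,000 cells/sample. Mean fluorescence served as relative uptake.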

[3] = molecular target: plectin-1 (Mus musculus, UniProt Q9QXS1); test: Competition experiment with anti-plectin-1 antibody; type: binding; details: coincubation of anti-plectin-1 antibody and FITC-labeled phage with mouse PDAC cells, 1 h at 37 °C, versus vehicle
[4] = tested on: mouse PanINs and PDAC lesions, frozen sections; test: Binding of FITC-labeled phage to frozen mouse pancreas sections; details: 1 μM FITC-labeled phage, 1 h at 37 °C, fluorescence microscopy, n = 3
In short: (§1)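 Frozen tissues (n = 3) were embedded in OCT, cut at 5 μm and arrayed on slides. Sections were incubated for 1 h at 37 °C with 1 μM FITC-labeled test phage or FITC-labeled control phage (no insert). They were then washed three times with PBS, fixed in 2% paraformaldehyde and imaged by fluorescence microscopy (40× objective).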

[5] = tested on: human PDAC; test: Binding of FITC-labeled phage to frozen human PDAC sections; details: 1 μM FITC-labeled phage, 1 h at 37 °C, fluorescence microscopy
In short: as §1

Sequence of plectin-1 (Q9QXS1 whole entry): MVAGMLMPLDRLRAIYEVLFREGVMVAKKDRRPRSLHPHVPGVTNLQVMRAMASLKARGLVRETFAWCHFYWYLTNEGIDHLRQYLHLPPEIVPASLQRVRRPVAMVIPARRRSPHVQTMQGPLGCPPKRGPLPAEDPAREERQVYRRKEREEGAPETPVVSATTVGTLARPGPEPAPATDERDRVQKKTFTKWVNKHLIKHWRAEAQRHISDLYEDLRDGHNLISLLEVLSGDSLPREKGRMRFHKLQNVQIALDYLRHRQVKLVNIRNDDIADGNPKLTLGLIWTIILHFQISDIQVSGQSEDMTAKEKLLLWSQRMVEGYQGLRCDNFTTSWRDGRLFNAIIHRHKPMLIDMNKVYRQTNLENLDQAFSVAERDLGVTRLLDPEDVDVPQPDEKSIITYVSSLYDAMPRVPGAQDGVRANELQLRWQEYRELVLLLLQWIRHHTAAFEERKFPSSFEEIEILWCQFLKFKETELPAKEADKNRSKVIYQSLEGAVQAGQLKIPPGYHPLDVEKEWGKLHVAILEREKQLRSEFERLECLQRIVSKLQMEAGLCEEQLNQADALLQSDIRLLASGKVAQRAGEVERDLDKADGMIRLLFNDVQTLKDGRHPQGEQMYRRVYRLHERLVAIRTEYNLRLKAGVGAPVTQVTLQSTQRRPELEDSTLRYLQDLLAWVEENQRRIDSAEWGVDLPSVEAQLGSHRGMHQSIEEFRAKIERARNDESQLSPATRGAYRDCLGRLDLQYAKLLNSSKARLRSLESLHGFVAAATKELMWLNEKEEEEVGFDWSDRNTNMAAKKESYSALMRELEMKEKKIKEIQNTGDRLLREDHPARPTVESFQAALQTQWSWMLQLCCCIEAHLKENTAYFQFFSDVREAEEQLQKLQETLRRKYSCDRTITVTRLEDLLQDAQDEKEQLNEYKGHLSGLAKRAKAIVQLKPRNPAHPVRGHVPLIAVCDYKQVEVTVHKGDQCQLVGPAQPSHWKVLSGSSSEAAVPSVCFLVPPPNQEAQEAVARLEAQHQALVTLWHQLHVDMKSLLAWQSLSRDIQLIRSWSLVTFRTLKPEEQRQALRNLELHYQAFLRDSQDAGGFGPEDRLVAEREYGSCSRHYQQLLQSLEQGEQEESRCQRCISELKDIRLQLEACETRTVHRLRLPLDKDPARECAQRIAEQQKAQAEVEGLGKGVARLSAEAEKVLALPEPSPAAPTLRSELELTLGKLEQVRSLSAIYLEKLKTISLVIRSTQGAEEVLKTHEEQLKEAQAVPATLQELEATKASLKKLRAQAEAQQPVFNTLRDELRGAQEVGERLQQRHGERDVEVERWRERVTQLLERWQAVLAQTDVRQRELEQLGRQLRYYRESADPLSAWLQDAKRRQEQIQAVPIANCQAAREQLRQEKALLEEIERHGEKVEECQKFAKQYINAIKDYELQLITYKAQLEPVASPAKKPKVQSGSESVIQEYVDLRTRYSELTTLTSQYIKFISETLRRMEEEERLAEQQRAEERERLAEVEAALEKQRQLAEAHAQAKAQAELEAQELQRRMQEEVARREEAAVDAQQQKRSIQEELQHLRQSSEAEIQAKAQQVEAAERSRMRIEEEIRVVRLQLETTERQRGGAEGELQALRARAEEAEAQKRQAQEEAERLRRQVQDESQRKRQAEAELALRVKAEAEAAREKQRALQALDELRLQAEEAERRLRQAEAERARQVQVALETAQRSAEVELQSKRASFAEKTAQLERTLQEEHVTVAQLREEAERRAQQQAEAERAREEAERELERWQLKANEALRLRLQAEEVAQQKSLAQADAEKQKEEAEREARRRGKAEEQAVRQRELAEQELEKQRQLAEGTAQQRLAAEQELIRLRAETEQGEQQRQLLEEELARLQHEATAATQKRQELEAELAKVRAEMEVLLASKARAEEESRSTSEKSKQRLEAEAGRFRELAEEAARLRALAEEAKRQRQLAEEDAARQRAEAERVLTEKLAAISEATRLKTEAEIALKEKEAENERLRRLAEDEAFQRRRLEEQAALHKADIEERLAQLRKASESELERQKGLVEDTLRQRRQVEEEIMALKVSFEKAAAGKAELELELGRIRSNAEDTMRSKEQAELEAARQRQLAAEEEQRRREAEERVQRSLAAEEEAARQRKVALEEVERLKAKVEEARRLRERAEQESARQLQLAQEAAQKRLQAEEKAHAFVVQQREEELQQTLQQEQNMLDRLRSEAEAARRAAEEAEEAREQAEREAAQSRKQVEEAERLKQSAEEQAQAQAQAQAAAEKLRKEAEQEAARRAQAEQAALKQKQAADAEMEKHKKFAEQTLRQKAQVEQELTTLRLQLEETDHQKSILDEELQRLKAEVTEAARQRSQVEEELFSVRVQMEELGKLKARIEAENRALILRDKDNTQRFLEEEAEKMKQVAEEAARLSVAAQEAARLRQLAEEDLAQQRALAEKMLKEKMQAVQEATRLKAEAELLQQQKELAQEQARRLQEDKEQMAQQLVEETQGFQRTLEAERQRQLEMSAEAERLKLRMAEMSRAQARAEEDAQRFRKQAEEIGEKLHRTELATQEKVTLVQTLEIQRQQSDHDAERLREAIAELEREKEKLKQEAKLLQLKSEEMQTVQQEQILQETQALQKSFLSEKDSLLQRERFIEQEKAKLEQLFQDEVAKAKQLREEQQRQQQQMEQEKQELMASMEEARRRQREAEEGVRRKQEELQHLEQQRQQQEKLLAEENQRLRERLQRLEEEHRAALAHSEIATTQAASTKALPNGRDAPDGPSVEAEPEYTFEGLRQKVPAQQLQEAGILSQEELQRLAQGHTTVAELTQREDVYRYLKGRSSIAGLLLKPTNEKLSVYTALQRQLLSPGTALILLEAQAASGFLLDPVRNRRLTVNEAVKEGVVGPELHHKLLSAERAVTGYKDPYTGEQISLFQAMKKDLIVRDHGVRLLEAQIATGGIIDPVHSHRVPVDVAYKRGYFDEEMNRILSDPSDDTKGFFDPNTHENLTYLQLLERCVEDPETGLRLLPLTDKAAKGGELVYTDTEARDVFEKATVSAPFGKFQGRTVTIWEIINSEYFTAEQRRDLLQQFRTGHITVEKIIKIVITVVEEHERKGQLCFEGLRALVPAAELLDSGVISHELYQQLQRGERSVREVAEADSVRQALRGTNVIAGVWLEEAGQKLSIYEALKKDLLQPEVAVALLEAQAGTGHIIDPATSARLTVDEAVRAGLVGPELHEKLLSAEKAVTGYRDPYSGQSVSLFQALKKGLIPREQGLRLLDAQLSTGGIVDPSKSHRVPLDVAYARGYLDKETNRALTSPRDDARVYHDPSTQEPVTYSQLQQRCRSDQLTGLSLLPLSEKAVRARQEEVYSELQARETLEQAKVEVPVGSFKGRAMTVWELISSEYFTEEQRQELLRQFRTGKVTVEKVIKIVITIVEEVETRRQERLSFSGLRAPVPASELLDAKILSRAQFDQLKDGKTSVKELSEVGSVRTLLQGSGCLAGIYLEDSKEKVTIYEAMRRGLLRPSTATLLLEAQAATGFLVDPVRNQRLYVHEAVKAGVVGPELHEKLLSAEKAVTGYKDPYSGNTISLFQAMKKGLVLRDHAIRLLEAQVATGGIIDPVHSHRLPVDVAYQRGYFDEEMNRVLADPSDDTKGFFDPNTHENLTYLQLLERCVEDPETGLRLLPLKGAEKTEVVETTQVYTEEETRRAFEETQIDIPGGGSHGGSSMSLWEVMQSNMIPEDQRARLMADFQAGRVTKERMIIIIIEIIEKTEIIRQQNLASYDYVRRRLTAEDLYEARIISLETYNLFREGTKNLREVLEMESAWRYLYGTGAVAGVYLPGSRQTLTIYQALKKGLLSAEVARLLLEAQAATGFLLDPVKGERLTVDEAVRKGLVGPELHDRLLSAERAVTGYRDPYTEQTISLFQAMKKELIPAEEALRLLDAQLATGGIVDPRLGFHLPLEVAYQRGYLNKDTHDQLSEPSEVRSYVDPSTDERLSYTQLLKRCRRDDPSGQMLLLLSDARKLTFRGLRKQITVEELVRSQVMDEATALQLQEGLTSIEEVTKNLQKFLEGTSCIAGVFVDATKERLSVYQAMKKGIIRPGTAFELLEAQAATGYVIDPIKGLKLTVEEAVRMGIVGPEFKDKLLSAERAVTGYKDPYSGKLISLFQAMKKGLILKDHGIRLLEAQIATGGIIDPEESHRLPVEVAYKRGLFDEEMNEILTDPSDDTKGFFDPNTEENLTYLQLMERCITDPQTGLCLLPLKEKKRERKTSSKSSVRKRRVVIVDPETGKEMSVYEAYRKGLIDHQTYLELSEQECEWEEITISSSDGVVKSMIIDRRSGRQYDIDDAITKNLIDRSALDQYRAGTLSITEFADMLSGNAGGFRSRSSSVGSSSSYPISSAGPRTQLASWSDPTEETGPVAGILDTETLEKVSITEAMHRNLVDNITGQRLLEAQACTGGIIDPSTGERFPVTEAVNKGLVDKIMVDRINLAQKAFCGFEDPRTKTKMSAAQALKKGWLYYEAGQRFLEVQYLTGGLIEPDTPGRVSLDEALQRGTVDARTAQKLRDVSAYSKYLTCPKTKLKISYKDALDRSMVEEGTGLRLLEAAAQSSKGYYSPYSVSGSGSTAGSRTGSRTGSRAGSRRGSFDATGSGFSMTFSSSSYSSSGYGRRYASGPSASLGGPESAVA

In the case of KTLLPTP [clone 27], the “specificity for mouse PDAC cells over normal ductal cells” value ([1]; FITC-labeled phage, 1 μM (FITC), 1 h at 37 °C, mean fluorescence) is reported as 112 fold, the “specificity (ratio of clone 27/unrelated clone mean fluorescence)” value [2] is reported as 0.85 and the abrogation of binding [3] is reported as 96.9%. The “binding to PanINs and PDAC lesions on frozen sections” value [4] was “prominent binding” and the “detection of human PDAC on frozen sections” value [5] was “able to specifically detect human PDAC”.
For TMAPSIK [clone 15], the “rank of affinity among fluorescein-labeled phage clones” value ([1]; mouse PDAC and normal ductal cells, unpublished data) was “second in affinity”.

— publication PMC2292750 (PLoS Medicine, 2008)
